Source: ChEMBL document CHEMBL1155143, “Interaction of the GraRS two-component system with the VraFG ABC transporter to support vancomycin-intermediate resistance in Staphylococcus aureus” (2007)
Converted amounts (≈) assume the structure as drawn. The source made the active and inactive calls. The rule behind the calls is not given here.

Experiments:
Staphylococcus aureus [1] = assay: Antimicrobial activity against vancomycin-intermediate resistant Staphylococcus aureus Mu50 vraG mutant microdilution assay; assay type: functional
How it was run: (§1)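 Standardized CLSI broth microdilution was run in CSMHB with 10^5 CFU/ml inoculum and scored at 48 h. Values are medians of at least three independent experiments. Daptomycin MICs for Mu50 strains were read by Etest per the supplied protocol instead of microdilution.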

Staphylococcus aureus [2] = assay: Antimicrobial activity against wild type vancomycin-intermediate resistant Staphylococcus aureus Mu50 by microdilution assay; assay type: functional; how it was run: as §1
Staphylococcus aureus [3] = assay: Antimicrobial activity against vancomycin-intermediate resistant Staphylococcus aureus Mu50 graR mutant microdilution assay; assay type: functional; how it was run: as §1
Staphylococcus aureus [4] = assay: Antimicrobial activity against wild type vancomycin-intermediate resistant Staphylococcus aureus Mu50 expressing pEPSA5graRS2 plasmid by microdilution assay
Staphylococcus aureus [5] = assay: Antimicrobial activity against wild type vancomycin-intermediate resistant Staphylococcus aureus Mu50 expressing pEPSA5 plasmid by microdilution assay
Staphylococcus aureus [6] = assay: Antimicrobial activity against wild type vancomycin-intermediate resistant Staphylococcus aureus Mu50 expressing pEPSA5graFG1 plasmid by microdilution assay
Staphylococcus aureus [7] = assay: Antimicrobial activity against wild type vancomycin-intermediate resistant Staphylococcus aureus Mu50 expressing pEPSA5graRS1 plasmid by microdilution assay
Staphylococcus aureus [8] = assay: Antimicrobial activity against wild type methicillin-resistant Staphylococcus aureus COL expressing pEPSA5graRS1 plasmid by microdilution assay
Staphylococcus aureus [9] = assay: Antimicrobial activity against methicillin-resistant Staphylococcus aureus sacol1355 mutant assessed as hypersensitivity at 1 ug/ml; assay type: functional, organism-based
How it was run: (§2)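 Overnight CSMHB cultures (Mueller-Hinton broth with 25 μg/ml Ca2+ and 12.5 μg/ml Mg2+) were adjusted to A650 1.1 (~10^9 CFU/ml). They were diluted 200 μl per 7 ml CSMHB with or without 1 μg/ml vancomycin, and growth curves were plotted as A650 over time. Plasmid-carrying strains received 10 μg/ml chloramphenicol.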

Staphylococcus aureus [10] = assay: Antimicrobial activity against vancomycin-intermediate resistant Staphylococcus aureus Mu50 vraG mutant expressing pEPSA5graRS1 plasmid by microdilution assay
Staphylococcus aureus [11] = assay: Antimicrobial activity against methicillin-resistant Staphylococcus aureus COL assessed as hypersensitivity at 1 ug/ml; assay type: functional, organism-based; how it was run: as §2
Staphylococcus aureus [12] = assay: Antimicrobial activity against methicillin-resistant Staphylococcus aureus COL graR mutant assessed as hypersensitivity at 1 ug/ml; assay type: functional, organism-based; how it was run: as §2
Staphylococcus aureus [13] = assay: Antimicrobial activity against methicillin-resistant Staphylococcus aureus sacol2646 mutant assessed as hypersensitivity at 1 ug/ml; assay type: functional, organism-based; how it was run: as §2
Staphylococcus aureus [14] = assay: Antimicrobial activity against methicillin-resistant Staphylococcus aureus sacol2358 mutant assessed as hypersensitivity at 1 ug/ml; assay type: functional, organism-based; how it was run: as §2
Staphylococcus aureus [15] = assay: Antimicrobial activity against wild type methicillin-susceptible Staphylococcus aureus RN6390 by microdilution assay; assay type: functional, organism-based; how it was run: as §1
Staphylococcus aureus [16] = assay: Antimicrobial activity against methicillin-susceptible Staphylococcus aureus RN6390 graS by microdilution assay; assay type: functional, organism-based; how it was run: as §1
Staphylococcus aureus [17] = assay: Antimicrobial activity against wild type methicillin-resistant Staphylococcus aureus COL expressing pEPSA5vraFG2 plasmid by microdilution assay; assay type: functional, organism-based
How it was run: (§3)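 CLSI broth microdilution was run in CSMHB with 10^5 CFU/ml for strains carrying pEPSA5-based plasmids. Chloramphenicol 10 μg/ml maintained the plasmid, and growth was scored at 72 h. Media were used with or without 0.5% xylose or glucose. MIC is the median over all conditions from three independent experiments.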

Staphylococcus aureus [18] = settings: COL
Staphylococcus aureus [19] = assay: Antimicrobial activity against methicillin-resistant Staphylococcus aureus COL graR mutant by microdilution assay; assay type: functional, organism-based; how it was run: as §1
Staphylococcus aureus [20] = assay: Antimicrobial activity against wild type methicillin-resistant Staphylococcus aureus COL expressing pEPSA5vraFG1 plasmid by microdilution assay; assay type: functional, organism-based; how it was run: as §3
Staphylococcus aureus [21] = assay: Antimicrobial activity against methicillin-resistant Staphylococcus aureus COL vraG mutant by microdilution assay; assay type: functional, organism-based; how it was run: as §1
Staphylococcus aureus [22] = assay: Antimicrobial activity against methicillin-resistant Staphylococcus aureus COL graS mutant by microdilution assay; assay type: functional, organism-based; how it was run: as §1
Staphylococcus aureus [23] = assay: Antimicrobial activity against wild type methicillin-resistant Staphylococcus aureus COL expressing pEPSA5 plasmid by microdilution assay; assay type: functional, organism-based; how it was run: as §3
Staphylococcus aureus [24] = assay: Antimicrobial activity against methicillin-susceptible Staphylococcus aureus RN6390 vraG by microdilution assay; assay type: functional, organism-based; how it was run: as §1
Staphylococcus aureus [25] = assay: Antimicrobial activity against wild type methicillin-resistant Staphylococcus aureus COL expressing pEPSA5graRS2 plasmid by microdilution assay; assay type: functional, organism-based; how it was run: as §3
Staphylococcus aureus [26] = assay: Antimicrobial activity against wild type methicillin-resistant Staphylococcus aureus COL by microdilution assay; assay type: functional, organism-based; how it was run: as §1
Staphylococcus aureus [27] = assay: Antimicrobial activity against methicillin-susceptible Staphylococcus aureus RN6390 graR by microdilution assay; assay type: functional, organism-based; how it was run: as §1

Compound	MIC (Staphylococcus aureus [1])	MIC (Staphylococcus aureus [2])	MIC (Staphylococcus aureus [3])	also measured
O=C(O)c1cn(C2CC2)c2cc(N3CCNCC3)c(F)cc2c1=O [CIPROFLOXACIN]	64 µg/mL (≈ 193 µM)	32 µg/mL (≈ 96.6 µM)	64 µg/mL (≈ 193 µM)	
CN(C)[C@@H]1C(O)=C(C(N)=O)C(=O)[C@@]2(O)C(O)=C3C(=O)c4c(O)cccc4[C@@](C)(O)[C@H]3C[C@@H]12 [TETRACYCLINE]	64 µg/mL (≈ 144 µM)	64 µg/mL (≈ 144 µM)	128 µg/mL (≈ 288 µM)	
CC[C@H](C)[C@@H]1NC(=O)[C@H](CO)NC(=O)[C@@H]2CCCN2C(=O)[C@H](C)NC(=O)CNC(=O)[C@H](CC(C)C)NC(=O)[C@H](CCCCN)N[C@H](CCCCN)NC(=O)[C@H](CCSC)NC(=O)[C@H](CCCNC(=N)N)NC(=O)[C@H](Cc2c[nH]c3ccccc23)NC(=O)[C@H](CCC(N)=O)NC(=O)[C@H](Cc2c[nH]c3ccccc23)NC(=O)[C@H](CCCNC(=N)N)NC(=O)[C@H](CCCNC(=N)N)NC(=O)[C@@H](NC(=O)[C@H](CCCCN)NC(=O)[C@@H](N)Cc2ccccc2)CSSC[C@@H](C(=O)N[C@H](C(=O)N[C@@H](CCCNC(=N)N)C(=O)N[C@@H](C)C(=O)N[C@@H](Cc2ccccc2)C(=O)O)C(C)C)NC(=O)[C@H]([C@@H](C)O)NC1=O [LACTOFERRICIN]	≥ 512 µg/mL	≥ 512 µg/mL	≥ 512 µg/mL	
O=C(N[C@H](CO)[C@H](O)c1ccc([N+](=O)[O-])cc1)C(Cl)Cl [CHLORAMPHENICOL]	8 µg/mL (≈ 24.8 µM)	8 µg/mL (≈ 24.8 µM)	8 µg/mL (≈ 24.8 µM)	
Cc1onc(-c2ccccc2)c1C(=O)N[C@@H]1C(=O)N2[C@@H]1SC(C)(C)[C@@H]2C(=O)O [OXACILLIN]	1020 µg/mL (≈ 2550 µM)	512 µg/mL (≈ 1280 µM)	256 µg/mL (≈ 638 µM)	
CC[C@H]1OC(=O)[C@H](C)[C@@H](O[C@H]2C[C@@](C)(OC)[C@@H](O)[C@H](C)O2)[C@H](C)[C@@H](O[C@@H]2O[C@H](C)C[C@H](N(C)C)[C@H]2O)[C@](C)(O)C[C@@H](C)C(=O)[C@H](C)[C@@H](O)[C@]1(C)O [ERYTHROMYCIN]	≥ 2050 µg/mL	≥ 2050 µg/mL	1020 µg/mL (≈ 1400 µM)	
CN[C@H](CC(C)C)C(=O)N[C@H]1C(=O)N[C@@H](CC(N)=O)C(=O)N[C@H]2C(=O)N[C@H]3C(=O)N[C@H](C(=O)N[C@H](C(=O)O)c4cc(O)cc(O)c4-c4cc3ccc4O)[C@H](O)c3ccc(c(Cl)c3)Oc3cc2cc(c3O[C@@H]2O[C@H](CO)[C@@H](O)[C@H](O)[C@H]2O[C@H]2C[C@](C)(N)[C@H](O)[C@H](C)O2)Oc2ccc(cc2Cl)[C@H]1O [VANCOMYCIN]		8 µg/mL (≈ 5.52 µM)		MIC (Staphylococcus aureus [4]): 8 µg/mL (≈ 5.52 µM); MIC (Staphylococcus aureus [5]): 8 µg/mL (≈ 5.52 µM); MIC (Staphylococcus aureus [6]): 8 µg/mL (≈ 5.52 µM); MIC (Staphylococcus aureus [7]): 8 µg/mL (≈ 5.52 µM); MIC (Staphylococcus aureus [8]): 8 µg/mL (≈ 5.52 µM); Activity (Staphylococcus aureus [9]): inactive; MIC (Staphylococcus aureus [10]): 8 µg/mL (≈ 5.52 µM); Activity (Staphylococcus aureus [11]): inactive; Activity (Staphylococcus aureus [12]): Active; Activity (Staphylococcus aureus [13]): inactive; Activity (Staphylococcus aureus [14]): inactive
CO[C@H]1/C=C/O[C@@]2(C)Oc3c(C)c(O)c4c(O)c(c(/C=N/N5CCN(C)CC5)c(O)c4c3C2=O)NC(=O)/C(C)=C\C=C\[C@H](C)[C@H](O)[C@@H](C)[C@@H](O)[C@@H](C)[C@H](OC(C)=O)[C@@H]1C [RIFAMPIN]	1020 µg/mL (≈ 1240 µM)	1020 µg/mL (≈ 1240 µM)	1020 µg/mL (≈ 1240 µM)	
C/C(=C\C(=O)OCCCCCCCCC(=O)O)C[C@@H]1OC[C@H](C[C@@H]2O[C@H]2[C@@H](C)[C@H](C)O)[C@@H](O)[C@H]1O [MUPIROCIN]	0.25 µg/mL (≈ 0.499 µM)	0.25 µg/mL (≈ 0.499 µM)	0.25 µg/mL (≈ 0.499 µM)	
COc1cc(Cc2cnc(N)nc2N)cc(OC)c1OC [TRIMETHOPRIM]	4 µg/mL (≈ 13.8 µM)	4 µg/mL (≈ 13.8 µM)	2 µg/mL (≈ 6.89 µM)	
POLYMYXIN B	16 µg/mL	128 µg/mL	16 µg/mL	MIC (Staphylococcus aureus [15]): 32 µg/mL; MIC (Staphylococcus aureus [16]): 4 µg/mL; MIC (Staphylococcus aureus [17]): 64 µg/mL; MIC (Staphylococcus aureus [18]): 128 µg/mL; MIC (Staphylococcus aureus [19]): 8 µg/mL; MIC (Staphylococcus aureus [20]): 64 µg/mL; MIC (Staphylococcus aureus [21]): 8 µg/mL; MIC (Staphylococcus aureus [22]): 8 µg/mL; MIC (Staphylococcus aureus [23]): 64 µg/mL; MIC (Staphylococcus aureus [24]): 4 µg/mL; MIC (Staphylococcus aureus [25]): 64 µg/mL; MIC (Staphylococcus aureus [26]): 64 µg/mL; MIC (Staphylococcus aureus [27]): 4 µg/mL
N[C@@H]1CONC1=O [CYCLOSERINE]	64 µg/mL (≈ 627 µM)	128 µg/mL (≈ 1250 µM)	64 µg/mL (≈ 627 µM)	
C[C@@H]1O[C@@H]1P(=O)(O)O [FOSFOMYCIN]	1020 µg/mL (≈ 7420 µM)	1020 µg/mL (≈ 7420 µM)	1020 µg/mL (≈ 7420 µM)	
CCCCCCCCCC(=O)N[C@@H](Cc1c[nH]c2ccccc12)C(=O)N[C@H](CC(N)=O)C(=O)N[C@@H](CC(=O)O)C(=O)N[C@@H]1C(=O)NCC(=O)N[C@@H](CCCN)C(=O)N[C@@H](CC(=O)O)C(=O)N[C@H](C)C(=O)N[C@@H](CC(=O)O)C(=O)NCC(=O)N[C@H](CO)C(=O)N[C@@H]([C@H](C)CC(=O)O)C(=O)N[C@@H](CC(=O)c2ccccc2N)C(=O)O[C@@H]1C	2 µg/mL (≈ 1.23 µM)	2 µg/mL (≈ 1.23 µM)	1 µg/mL (≈ 0.617 µM)	
CO[C@@H]1[C@@H](OC(N)=O)[C@@H](O)[C@H](Oc2ccc3c(O)c(NC(=O)c4ccc(O)c(CC=C(C)C)c4)c(=O)oc3c2C)OC1(C)C [NOVOBIOCIN]	0.125 µg/mL (≈ 0.204 µM)	0.125 µg/mL (≈ 0.204 µM)	0.25 µg/mL (≈ 0.408 µM)	
NC[C@H]1O[C@H](O[C@H]2[C@H](O)[C@@H](O[C@H]3O[C@H](CO)[C@@H](O)[C@H](N)[C@H]3O)[C@H](N)C[C@@H]2N)[C@H](N)C[C@@H]1O [TOBRAMYCIN]	≥ 2050 µg/mL	≥ 2050 µg/mL	≥ 2050 µg/mL	
